Data published in ChEMBL document CHEMBL1146783, “Conformationally restricted analogs of deoxynegamycin” (Bioorg Med Chem Lett, 2004).
Values after ≈ are worked out from the molar mass of the structure shown.

Legend:
Assay type in all cases: functional
Staphylococcus aureus [1] = assay: Minimum inhibitory concentration (MIC) against Staphylococcus aureus […]; Inactive
In short: (§1)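 Broth microdilution in Mueller–Hinton broth supplemented with 50% human serum; inoculum 5 × 10⁵ cfu/mL.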

Streptococcus pneumoniae [2] = assay: Minimum inhibitory concentration (MIC) against Streptococcus pneumoniae 1005; Inactive; in short: as §1
Enterobacter cloacae [3] = assay: Minimum inhibitory concentration (MIC) against Enterobacter cloacae ATCC 35030; Inactive; in short: as §1
Escherichia coli [4] = assay: Minimum inhibitory concentration (MIC) against Escherichia coli MG1655 tolC; Inactive; in short: as §1
Pseudomonas aeruginosa [5] = assay: Minimum inhibitory concentration (MIC) against Pseudomonas aeruginosa PA01; Inactive; in short: as §1
Escherichia coli [6] = assay: Minimum inhibitory concentration (MIC) against Escherichia coli MG1655; Inactive; in short: as §1
Escherichia coli [7] = assay: Minimum inhibitory concentration (MIC) against Escherichia coli ATCC 25922; Inactive; in short: as §1
Klebsiella pneumoniae [8] = assay: Minimum inhibitory concentration (MIC) against Klebsiella pneumoniae ATCC 13882; Inactive; in short: as §1
Mus musculus = species on record: Mus musculus; assay: Compound was evaluated for its efficacy in an Escherichia coli murine septicemia model
In short: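 Mice infected intraperitoneally with about 1 × 10⁵ cfu of E. coli ATCC25922; compound given intravenously at 1 and 5 h post-infection.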

Staphylococcus aureus [9] = assay: Minimum inhibitory concentration (MIC) against Staphylococcus aureus ATCC 25293; in short: as §1
Escherichia coli [10] = assay: Minimum inhibitory concentration (MIC) against Escherichia coli MG1655 tolC; in short: as §1
Klebsiella pneumoniae [11] = assay: Minimum inhibitory concentration (MIC) against Klebsiella pneumoniae ATCC 13882; in short: as §1
Pseudomonas aeruginosa [12] = assay: Minimum inhibitory concentration (MIC) against Pseudomonas aeruginosa PA01; in short: as §1
Enterobacter cloacae [13] = assay: Minimum inhibitory concentration (MIC) against Enterobacter cloacae ATCC 35030; in short: as §1
Streptococcus pneumoniae [14] = assay: Minimum inhibitory concentration (MIC) against Streptococcus pneumoniae 1005; in short: as §1
Escherichia coli [15] = assay: Minimum inhibitory concentration (MIC) against Escherichia coli ATCC 25922; in short: as §1
Escherichia coli [16] = assay: Minimum inhibitory concentration (MIC) against Escherichia coli MG1655; in short: as §1
[17] = Staphylococcus aureus, ATCC 25293, read-out: MIC
[18] = Escherichia coli, MG1655, read-out: MIC
[19] = Klebsiella pneumoniae, ATCC 13882, read-out: MIC
[20] = Pseudomonas aeruginosa, read-out: MIC
[21] = Enterobacter cloacae, ATCC 35030, read-out: MIC
[22] = Escherichia coli, ATCC 25922, read-out: MIC
[23] = Escherichia coli, read-out: MIC

| SMILES | MIC (Staphylococcus aureus [1]) [µg/mL] | MIC (Streptococcus pneumoniae [2]) [µg/mL] | MIC (Enterobacter cloacae [3]) [µg/mL] | MIC (Escherichia coli [4]) [µg/mL] | MIC (Pseudomonas aeruginosa [5]) [µg/mL] | MIC (Escherichia coli [6]) [µg/mL] | MIC (Escherichia coli [7]) [µg/mL] | MIC (Klebsiella pneumoniae [8]) [µg/mL] | MIC (Staphylococcus aureus [9]; [17]) [µg/mL] | MIC (Escherichia coli [10]; [18]) [µg/mL] | MIC (Klebsiella pneumoniae [11]; [19]) [µg/mL] | MIC (Pseudomonas aeruginosa [12]; [20]) [µg/mL] | MIC (Enterobacter cloacae [13]; [21]) [µg/mL] | MIC (Streptococcus pneumoniae [14]) [µg/mL] | MIC (Escherichia coli [15]; [22]) [µg/mL] | MIC (Escherichia coli [16]; [23]) [µg/mL] | also measured |
| --- | --- | --- | --- | --- | --- | --- | --- | --- | --- | --- | --- | --- | --- | --- | --- | --- | --- |
| CN(CC(=O)O)NC(=O)C[C@H](N)C[C@@H](O)CN [NEGAMYCIN] | – | – | – | – | – | – | – | – | – | – | – | – | – | – | – | – | ED50 (Mus musculus): 5.1 mg/kg |
| CN(CC(=O)O)NC(=O)C[C@H](N)C1CCCNC1 (stereo partly specified) | – | – | – | – | – | – | – | – | > 128 | > 128 | > 128 | > 128 | > 128 | > 128 | > 128 | > 128 | – |
| CN(CC(=O)O)NC(=O)CC(N)[C@H]1CC[C@@H](N)C1 (stereo partly specified) | – | – | – | – | – | – | – | – | 128 (≈ 496 µM) | 64 (≈ 248 µM) | 64 (≈ 248 µM) | 256 (≈ 991 µM) | 128 (≈ 496 µM) | 128 (≈ 496 µM) | 128 (≈ 496 µM) | 128 (≈ 496 µM) | – |
| CN(CC(=O)O)NC(=O)C[C@H](N)C1CC1N (stereo in doubt; 35e1) | – | – | – | – | – | – | – | – | – | – | – | – | – | – | – | – | MIC (Staphylococcus aureus [9]): >128 µg/mL; MIC (Escherichia coli [10]): >128 µg/mL; MIC (Klebsiella pneumoniae [11]): >128 µg/mL; MIC (Pseudomonas aeruginosa [12]): >128 µg/mL; MIC (Enterobacter cloacae [13]): >128 µg/mL; MIC (Escherichia coli [15]): >128 µg/mL; MIC (Escherichia coli [16]): >128 µg/mL |
| CN(CC(=O)O)NC(=O)CC(N)C1CCC(N)CC1 (stereo unspecified) | – | – | – | – | – | – | – | – | 128 (≈ 470 µM) | 32 (≈ 117 µM) | 32 (≈ 117 µM) | 256 (≈ 940 µM) | 128 (≈ 470 µM) | 128 (≈ 470 µM) | 128 (≈ 470 µM) | 64 (≈ 235 µM) | – |
| CN(CC(=O)O)NC(=O)C[C@H](N)/C=C/CN | – | – | – | – | – | – | – | – | > 256 | > 256 | > 256 | > 256 | > 256 | 256 (≈ 1110 µM) | > 256 | > 256 | – |
| CN(CC(=O)O)NC(=O)C[C@H](N)CC1CC1N (stereo partly specified) | – | – | – | – | – | – | – | – | 256 (≈ 1050 µM) | 32 (≈ 131 µM) | 32 (≈ 131 µM) | 256 (≈ 1050 µM) | 128 (≈ 524 µM) | 128 (≈ 524 µM) | 64 (≈ 262 µM) | 64 (≈ 262 µM) | – |
| CN(CC(=O)O)NC(=O)C[C@H](N)C1CC1N (stereo in doubt; 35e2) | – | – | – | – | – | – | – | – | 128 (≈ 556 µM) | 128 (≈ 556 µM) | 128 (≈ 556 µM) | 128 (≈ 556 µM) | 128 (≈ 556 µM) | – | 128 (≈ 556 µM) | 128 (≈ 556 µM) | – |
| CN(CC(=O)O)NC(=O)CC(N)C1CCCC(N)C1 (stereo unspecified) | – | – | – | – | – | – | – | – | 256 (≈ 940 µM) | 64 (≈ 235 µM) | 64 (≈ 235 µM) | > 256 | 256 (≈ 940 µM) | 128 (≈ 470 µM) | 256 (≈ 940 µM) | 128 (≈ 470 µM) | – |
| CN(CC(=O)O)NC(=O)C[C@H](N)C1CC1CN (stereo partly specified) | – | – | – | – | – | – | – | – | > 128 | > 128 | > 128 | > 128 | > 128 | – | > 128 | > 128 | – |
| CN(CC(=O)O)NC(=O)CC1(N)CCC(N)CC1 (stereo unspecified) | > 256 | > 256 | > 256 | > 256 | > 256 | > 256 | > 256 | > 256 | – | – | – | – | – | – | – | – | – |
| CN(CC(=O)O)NC(=O)C[C@H](N)/C=C(\F)CN | – | – | – | – | – | – | – | – | > 256 | > 256 | > 256 | > 256 | > 256 | 256 (≈ 1030 µM) | > 256 | > 256 | – |
| CN(CC(=O)O)NC(=O)C[C@H](N)/C=C(/F)CN | – | – | – | – | – | – | – | – | > 256 | > 256 | > 256 | > 256 | > 256 | 256 (≈ 1030 µM) | > 256 | > 256 | – |

Further lines, with some results ahead:

| MIC (Staphylococcus aureus [1]) [µg/mL] | MIC (Streptococcus pneumoniae [2]) [µg/mL] | MIC (Enterobacter cloacae [3]) [µg/mL] | MIC (Escherichia coli [4]) [µg/mL] | MIC (Pseudomonas aeruginosa [5]) [µg/mL] | MIC (Escherichia coli [6]) [µg/mL] | MIC (Escherichia coli [7]) [µg/mL] | MIC (Klebsiella pneumoniae [8]) [µg/mL] | MIC (Staphylococcus aureus [9]; [17]) [µg/mL] | MIC (Escherichia coli [10]; [18]) [µg/mL] | MIC (Klebsiella pneumoniae [11]; [19]) [µg/mL] | MIC (Pseudomonas aeruginosa [12]; [20]) [µg/mL] | MIC (Enterobacter cloacae [13]; [21]) [µg/mL] | MIC (Streptococcus pneumoniae [14]) [µg/mL] | MIC (Escherichia coli [15]; [22]) [µg/mL] | MIC (Escherichia coli [16]; [23]) [µg/mL] | SMILES | also measured |
| --- | --- | --- | --- | --- | --- | --- | --- | --- | --- | --- | --- | --- | --- | --- | --- | --- | --- |
| > 256 | > 256 | > 256 | > 256 | > 256 | > 256 | > 256 | > 256 | – | – | – | – | – | – | – | – | CN(CC(=O)O)NC(=O)C[C@H](N)Cc1csc(N)n1 | – |
| > 256 | > 256 | > 256 | > 256 | > 256 | > 256 | > 256 | > 256 | – | – | – | – | – | – | – | – | CN(CC(=O)O)NC(=O)C[C@H](N)c1csc(N)n1 | – |
| > 256 | > 256 | > 256 | > 256 | > 256 | > 256 | > 256 | > 256 | – | – | – | – | – | – | – | – | CN(CC(=O)O)NC(=O)C[C@H](N)Cc1csc(CCNC(=O)OC(C)(C)C)n1 | – |
| > 256 | > 256 | > 256 | > 256 | > 256 | > 256 | > 256 | > 256 | – | – | – | – | – | – | – | – | CN(CC(=O)O)NC(=O)C[C@H](N)c1csc(CCNC(=O)OC(C)(C)C)n1 | – |
| – | – | – | – | – | – | – | – | 64 (≈ 276 µM) | 4 (≈ 17.2 µM) | 8 (≈ 34.4 µM) | 64 (≈ 276 µM) | 4 (≈ 17.2 µM) | 64 (≈ 276 µM) | 16 (≈ 68.9 µM) | 8 (≈ 34.4 µM) | CN(CC(=O)O)NC(=O)C[C@H](N)CCCN | ED50 (Mus musculus): 4.8 mg/kg |
| > 256 | > 256 | > 256 | > 256 | > 256 | > 256 | > 256 | > 256 | – | – | – | – | – | – | – | – | CN(CC(=O)O)NC(=O)C[C@H](N)c1csc(CNC(=O)OC(C)(C)C)n1 | – |
| > 256 | > 256 | > 256 | > 256 | > 256 | > 256 | > 256 | > 256 | – | – | – | – | – | – | – | – | CN(CC(=O)O)NC(=O)C[C@H](N)Cc1csc(CNC(=O)OC(C)(C)C)n1 | – |
